Runt-SMMHC FRET = blocks binding of human RUNX1 Runt domain to CBFb-SMMHC | Q01196+Q13951 | Cerulean-Runt/Venus-CBFb-SMMHC FRET ratio 530/480, 1 h | inhibition, % at 20 µM | 0.74% of 220,000 active;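 active = mean inhibition across duplicate retests at 20 µM reaching about 50%, limit read from the data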;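 also: 0% = DMSO wells and 100% = wells with excess untagged CBFb-SMMHC; inhibitors lower the FRET ratio by blocking Runt binding to CBFb-SMMHC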
Wee1 degr inh = human Wee1 degradation inhibition, primary screen; P30291; HeLa Luc-Wee1K328M stability, luciferase luminescence; 100% = proteasome inhibitor MG132 effect; reporter increase, % at 5 µM; 1.2% of 220,000 active; AID 1321;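 active = activation above the mean of all tested compounds plus 3 SD, set per screening run, cut at about 8.8% in these data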;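 also: cells exposed to compound for 20 h before luminescence read; 0% = DMSO alone and 100% = MG132 at 30 µM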
Target sequence (P30291 whole entry K328M): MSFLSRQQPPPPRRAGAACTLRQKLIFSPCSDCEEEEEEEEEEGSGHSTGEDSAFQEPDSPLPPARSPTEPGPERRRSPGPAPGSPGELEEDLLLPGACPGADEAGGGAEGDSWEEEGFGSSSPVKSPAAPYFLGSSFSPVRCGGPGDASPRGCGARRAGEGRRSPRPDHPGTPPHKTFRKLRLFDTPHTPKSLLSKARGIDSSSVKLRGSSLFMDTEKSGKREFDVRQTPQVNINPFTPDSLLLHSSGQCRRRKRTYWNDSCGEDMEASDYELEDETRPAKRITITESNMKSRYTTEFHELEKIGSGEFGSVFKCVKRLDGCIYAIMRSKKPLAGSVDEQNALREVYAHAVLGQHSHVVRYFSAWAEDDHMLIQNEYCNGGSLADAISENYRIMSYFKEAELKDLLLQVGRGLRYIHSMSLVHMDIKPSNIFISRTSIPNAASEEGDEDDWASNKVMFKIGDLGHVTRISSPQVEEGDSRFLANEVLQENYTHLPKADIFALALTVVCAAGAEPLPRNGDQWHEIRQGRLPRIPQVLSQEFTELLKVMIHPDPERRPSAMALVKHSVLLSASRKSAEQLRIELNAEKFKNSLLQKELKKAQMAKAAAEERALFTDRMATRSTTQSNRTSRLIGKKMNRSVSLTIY
KLK7 zymogen act = activates the human kallikrein-7 zymogen | 0.9% of 370,000 active | purified proKLK7, EDANS-DABCYL substrate fluorescence; 100% is mature enzyme control, 0% vehicle | P49862 | AID 652039 | activation, % at 7 µM;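 active = activation above the mean of all tested compounds plus 3 SD, computed per campaign excluding outliers beyond control limits, cut at about 13% in these data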
RanGTP-Impb inh = inhibitors of RanGTP-importin-beta interaction, primary screen, biochemical, FRET, CFP-Ran, YFP-importin-beta, homogeneous; cell-free CFP-Ran/YFP-importin-beta FRET ratio; 1.1% of 300,000 active; inhibition, % (test concentration not listed); AID 2216;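 active = more than half of the replicate wells show a fall in the fluorescence ratio signal beyond about 16%, limit read from the data, passing the limit was not always enough; inconclusive = exactly half of the replicate wells pass the set limit; inactive = fewer than half of replicates pass the limit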;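 also: 0% = DMSO wells and 100% = Ran loaded with GDP instead of GTP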
AI-2 QS modul = modulators of Vibrio harveyi AI-2 quorum sensing system; Vibrio harveyi JMH597 AI-2 luminescence/OD600 ratio, 9 h; stronger effect = lower value; strain lacks LuxN and CqsS sensors; 0 = neutral-control median; activity change, % at 7.5 µM; 0.4% of 300,000 active; in the data active = activity change below about -75%, passing the limit was not always enough; inconclusive = no clear call, values can overlap the other calls;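 also: luminescence divided by OD600 gain over 9 h not by final OD600 alone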
Runt-CBFb FRET = Runt domain-CBFb interaction inhibition. Q01196+Q13951. Cerulean-Runt/Venus-CBFb FRET ratio 530/480, 1 h. inhibition, % at 20 µM. 0.46% of 220,000 active. AID 1496;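 active = inhibition over about 50% at 20 µM in the single-dose screen, limit read from the data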;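 also: 0% = DMSO wells and 100% = excess unlabeled CBFb competitor control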
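Assay system: Cerulean-Runt domain fusion protein, energy donor; Signal: fluorescence energy transfer, 422 nm excitation, 530/480 nm emission; Timing: 1 h compound exposure, room temperature; Control set: unlabeled CBFb; Medium: Tris buffer pH 7.5 with salts and BSA; Compound: single test concentration of 20 µM, 1% DMSO final; Probe or stimulus: Venus-CBFb 100 nM.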
* marks the source's active call; other numbers are inactive results; ? = inconclusive; · = no result shown. In the library only some 2.9% were active in any assay of this set; here they are far more common.

SMILES	Runt-SMMHC FRET	Wee1 degr inh	KLK7 zymogen act	RanGTP-Impb inh	AI-2 QS modul	Runt-CBFb FRET
COCCn1c(SCC(=O)Nc2ccccc2)nc2c(oc3ccccc32)c1=O	1	-1	0	·	16	-3
Cc1ccc(C(=O)OCCN(C)Cc2ccccc2)cc1	5	9.2*	0	4	6	1
Cc1ccc2cc(C#N)c(NCCNC(=S)NCCCN(C)C)nc2c1C	45	1	3	6	3	25
O=C(CN1CCN(c2ccc(F)cc2)CC1)NCc1cccs1	-1	9.0*	0	0	12	-1
CCN(CC(=O)NCc1ccc(F)cc1)CC(=O)Nc1ccc(S(=O)(=O)N2CCCC2)cc1	0	0	0	17*	15	-5
CCCc1ccc(C(=O)NNc2ccccc2F)cc1	3	9.3*	0	?	29	1
C[C@@H](c1ccccc1)N1C[C@H](COCc2ccccc2)Oc2cc(N3CC[C@@H](O)C3)ccc2S1(=O)=O	·	·	0	·	·	·
CCOc1ccc(OCC(=O)N2CCC3(CC2)CC(=O)c2ccccc2O3)cc1	·	·	0	6	15	·
COc1ccc(NCc2ccc(OC)c(OC)c2)cc1	-3	1	·	-7	16	-1
Cc1ccc(NC(=O)NNC(=O)CN2C(=O)COc3ccccc32)cc1	·	·	1	-5	14	·
CC1(C)CC(=O)c2cc(OCC(=O)N3CCN(c4ccccc4F)CC3)ccc2O1	2	2	10	-4	51	-2
CC(C1CC1)N(Cc1ccccc1)C(=S)Nc1ccccc1 (configuration not stated)	-1	9.6*	0	0	-2	1
COc1ccc(F)c(CN2CCC(n3nccc3NC(=O)CCCc3ccccc3)CC2)c1	·	·	0	-1	-95*	·
CC(C)N1CCc2c(sc(NC(=O)c3ccc4ccccc4c3)c2C(N)=O)C1	·	·	-32	148*	23	·
COCCNC(=O)c1c(N)n(CCCn2ccnc2)c2nc3ccccc3nc12	41	1	5	113*	15	40
COc1ccc(CNC(=O)Nc2ccc(C)c(C)c2)cc1	-6	-1	1	1	-63	0
COC(=O)Cc1c(C(=O)OC)nnn1-c1ccc(OC)cc1	-3	-1	0	-2	6	3
Cc1ccc(C)c(OCCn2cc(/C=C(\C#N)C(=O)NCc3ccco3)c3ccccc32)c1	63*	1	-1	4	17	19
CC(=O)Nc1ccc(NC(=O)C/C(C)=N/NC(=O)COc2cc(C)c(Br)cc2Br)cc1	·	·	1	3	7	·
COc1ccc(OC)c(N(CC(=O)Nc2cccnc2)S(C)(=O)=O)c1	-3	9.6*	-1	-2	20	1
Nc1nc(N)nc(COc2ccccc2)n1	1	9.4*	1	?	2	-1
O=C(CSCc1cccc(Cl)c1)Nc1ccccc1-c1ccccc1	0	1	0	2	13	-4
Cc1ccc(NC(=S)NCC(C)C)cc1	2	0	0	0	9	1
CCCc1cc(=O)n2[nH]c(C)nc2n1	-4	1	-1	23*	15	1
Cc1ccc2nc3c(cc2c1)c(NC(=O)C(C)(C)C)nn3CC(C)C	·	·	-4	44*	9	·
SMILES	Runt-SMMHC FRET	Wee1 degr inh	KLK7 zymogen act	RanGTP-Impb inh	AI-2 QS modul	Runt-CBFb FRET
COc1ccc2o/c(=N\O)c(C(=O)Nc3ccc(C)cc3)cc2c1	63*	3	4	4	5	21
COc1ccc2nc(-c3ccco3)c(-c3ccco3)nc2c1	-22	-1	-9	54*	33	6
O=C1C=C(Nc2ccc(Cl)cc2)CC(c2ccco2)C1 (configuration not stated)	-1	0	0	29*	0	1
O=C(Nc1cccc([N+](=O)[O-])c1)OCc1ccc2c(c1)OCO2	·	·	0	·	·	·
CCC(=O)N1CCCC1(C)C(=O)Nc1ccc(C)c(C)c1 (configuration not stated)	·	·	-1	·	·	·
CSc1ccc(CN2CCC(Oc3ccc(C(=O)N4CCCC4)cc3)CC2)cc1	·	·	0	2	37	·
Cc1ccc(S(=O)(=O)N2C3CC(c4ccccc4)N(S(=O)(=O)c4cccc(Cl)c4)CC3C(=O)C[C@H]2c2ccccc2)cc1 (some centres not stated)	·	·	1	·	·	·
NC(=O)Cc1nc(-c2ccc(F)cc2)cs1	-2	0	0	-2	20	0
O=S(=O)(c1ccc(=S)[nH]c1)N1CCCC1	·	·	0	·	·	·
Cc1cccc(-c2nc3c(c(SCC(=O)N4CCCC4)n2)COC(C)(C)C3)c1	·	·	0	?	-2	·
Fc1cccc(Cn2ccc3ccc(-c4ccc5ccn(Cc6ccccc6)c5c4)cc32)c1	·	·	-2	·	·	·
CC(C)(C)c1ccc(-c2nnc(SCC(=O)Nc3ccc(S(=O)(=O)Nc4nccs4)cc3)n2-c2ccc(Cl)cc2)cc1	·	·	0	·	·	·
CC(C)n1nc(C(=O)Nc2nc3ccccc3[nH]2)c2ccccc2c1=O	2	4	1	-1	11	103*
O=C(NCCc1ccccc1)c1ccc(NC(=O)C2CC2)cc1	·	·	-1	·	·	·
Cc1c(C(=O)NCCc2ccccc2)oc2ccc(S(=O)(=O)N3CCC4(CC3)OCCO4)cc12	-6	9.5*	1	-4	26	-6
Cc1ccc(-n2nnc3c(=O)n(CC(=O)NCc4ccccc4)cnc32)cc1	5	15*	0	3	27	-2
O=C(Oc1cccccc1=O)c1ccccc1	0	0	0	63*	5	3
COc1ccc(COC(=O)Nc2cc3c(C(F)(F)F)nn(C)c3s2)cc1	0	1	0	0	-77*	0
O=c1c2ccccc2[nH]c(=S)n1CCCN1CCN(c2ccccc2)CC1	·	·	0	2	11	·
CSCC(C)N1CCC(n2nccc2NC(=O)c2ccccc2C)CC1 (configuration not stated)	·	·	1	21*	24	·
COc1ccc(N2CCN(C(=O)c3oc4ccccc4c3C)CC2)cc1	1	0	0	-4	40	-3
O=C1CSC(c2ccccc2)N1CC12CC3CC(CC(O)(C3)C1)C2 (configuration not stated)	-7	13*	1	0	1	-2
